Fewer inactive variants are shown than the library holds.
B1: tRNA (parent)
chain: GUUCCGUUGGCGUAAUGGUAACGCGUCUCCCUCCUAAGGAGAAGACUGCGGGUUCGAGUCCCGUACGGAACG

Variants of: B1
Test: yeast fitness relative to wild type (ratio to wild type); higher = fitter; tRNA-Arg(CCU), competitive growth, 37 C, YPD
Method in brief: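 Changes in genotype frequencies gave Darwinian fitness relative to wild type. Frequencies were read by 100-nucleotide paired-end sequencing of gene amplicons before and after pooled Saccharomyces cerevisiae strains, carrying tRNA-Arg(CCU) gene variants at the native locus, were competed in YPD at 37°C for 24 hours in six replicates. A genotype was kept only with ≥ 100 starting reads, and estimates < 0.5 were set to 0.5.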

Variant	yeast fitness
A20G G56U A65G	0.587
A20G G23A C33G	0.629
A20G C31G C46G G50A G67C	≤ 0.5
A20U C29U A37U	≤ 0.5
A20G G52A	0.664
A20U C31A A37C A45G G68A	≤ 0.5
A20U A37C	0.723
A20U A65U	0.705
A20U A65G	0.986
A20G U28C A40U	1.04
A20G U28C A40C	0.634
A20G C29U U47G C49U	≤ 0.5
A20U C24G A70G	≤ 0.5
A20G G25C U35C G58C	≤ 0.5
A20G U47G G68U	≤ 0.5
A20U A36G	0.766
A20U A36C	0.627
A20G G51A	0.859
A20G C29U C34U G50A C55G	≤ 0.5
A20G G50C C61U	≤ 0.5
A20G G41A G67C	0.601

Variant	yeast fitness
A20G G25C C49U	0.76
A20G G25C C49A	≤ 0.5
A20G G39C G48A	0.924
A20G C29G A37G G67C	≤ 0.5
A20U A21G C31U	0.609
A20G C27A C46G U53A C60G G67C	≤ 0.5
A20U A40G G44C G58C	0.574
A20U A45U C55G	0.533
A20U C31G G38A C61A G63A	≤ 0.5
A20U A40U C46A	0.613
A20G C27A U35C A36G A42U	≤ 0.5
A20G C30G G56C C62U	≤ 0.5
A20U A65U A69U	0.722
A20G C27G A43U G68C	0.582
A20G U28A U53A	≤ 0.5
A20U A57U A65C A70G	≤ 0.5
A20U C29G C49G	0.5
A20G G48A C49G U59A	≤ 0.5
A20G C49U A69U	0.779
A20U A36G G38A A40U	0.501
A20G G63C	0.837

Variant	yeast fitness
A20G G63A	0.903
A20G C24U U32A C49U C55A	≤ 0.5
A20G G23C G38C	≤ 0.5
A20G C49G U59A	0.556
A20G G41A A70G	0.571
A20G G51C C61G	0.546
A20G G23A C33G A69U	≤ 0.5
A20U C31A A69C	0.624
A20G U53A	0.692
A20G U53G	0.571
A20U C27U C30A C33G A42G G51C G68C	≤ 0.5
A20G G25C U47A G56C U59C	≤ 0.5
A20G U35C G50C	≤ 0.5
A20U A21G C31U C46A	≤ 0.5
A20G G25A C55A	≤ 0.5
A20U C22G G23A A43U G48A	≤ 0.5
A20G C33A G44A C61U	0.553
A20G C33U C49G G50C	≤ 0.5
A20G U28C C49A	≤ 0.5
A20G C27U C33G A43G A57G C61U C62U	≤ 0.5
A20U A40G U64A	0.508

Variant	yeast fitness
A20U C22A A45C U53A	0.594
A20U C22U C33U	≤ 0.5
A20G C34A U47A C61G	≤ 0.5
A20G U26A C61G A65C	0.518
A20U A45G C46U C66U	0.626
A20U C30G C33U G58C	≤ 0.5
A20G G38A U47C	0.685
A20U A69U	1.05
A20U A69C	0.979
A20U C30G G63A	≤ 0.5
A20G U32C U47A	0.626
A20G C29U A37G C66U	≤ 0.5
A20G G25C C61U A65G	0.647
A20G G25C G51C	0.658
A20G G38C C66A	≤ 0.5
A20G C27G A43U G63A G68C	≤ 0.5
A20U A40C A42U	≤ 0.5
A20U A21C C22U U53C U64A	0.77
A20G U59G A69C	0.526
A20G G58A A70C	0.836
A20G C27A C46A	0.737
